ChEMBL document CHEMBL1122272, “2-haloethylating agents for cancer chemotherapy. 2-haloethyl sulfonates” (1983)
“And” between values parts separate entries of the source, which are not always exact repeats. Identical values can stand only once.

Tests used:
[1] = system: P388; assay: T/C ratio against P388 leukemia in mice at a dose(mg/kg, schedule (q.d.).; format: functional, organism-based; settings: Mus musculus
Outline: (§1)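 Mice inoculated ip with 10⁶ P388 leukemia cells on day 0. Dosed once on day 1, or q.d. days 1-9 or 1-5. Solutions or suspensions given within about 5 min of preparation, or within 15 min where marked. Value is median/mean survival time, treated vs control, as T/C %. Dose counted toxic if day-5 mortality >3 of 6, T/C <85%, or weight-change difference beyond -4 g.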

[2] = system: P388; assay: Weight change in mice against P388 leukemia; format: functional, Mus musculus
Outline: (§2)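 P388 leukemia mice given 10⁶ cells ip on day 0 and then treated on a single day-1 or q.d. 1-9 or 1-5 schedule. Solutions or suspensions given within about 5 or 15 min of preparation. Value is average weight change on day 5 of treated mice minus that of control mice, in g.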

[3] = system: P388; assay: (§3) T/C ratio against P388 leukemia in mice at a dose(mg/kg, schedule (q.d.)); format: functional, Mus musculus; outline: as §1
[4] = system: P388; assay: as §3; format: functional, Mus musculus; outline: as §1; remark: listed apart in the source
[5] = system: P388; assay: as §3; format: functional, Mus musculus; outline: as §1; remark: listed apart in the source
[6] = system: P388; assay: weight change difference (T-C) in mice against P388 leukemia at a dose(mg/kg, schedule); format: functional, Mus musculus; outline: as §2
[7] = system: P388; assay: T/C ratio against P388 leukemia in mice at a dose(mg/kg, schedule); format: functional, Mus musculus; outline: as §1
[8] = system: P388; assay: T/C ratio against P388 leukemia in mice dose(mg/kg, schedule (q.d.)); format: functional, Mus musculus; outline: as §1
[9] = system: P388; assay: as §3; format: functional, Mus musculus; outline: as §1; remark: listed apart in the source

| Compound | T/C [1] | Weight change difference [2] | T/C [3] | also measured |
| --- | --- | --- | --- | --- |
| O=[N+]([O-])c1ccc(CS(=O)(=O)OCCCl)cc1 | Toxic | – | – | – |
| Cc1c(C)c(C)c(S(=O)(=O)OCCCl)c(C)c1C | – | -0.2 g | 95% | – |
| O=S(=O)(CCl)OCCCl | Toxic | – | 214% and 201% and 175% and 131% and 120% | – |
| O=S(=O)(OCCCl)c1cc(Cl)c(Cl)cc1Cl | – | – | 90% and 114% and 105% | – |
| O=S(=O)(CI)OCCCl | Toxic | -0.1 g | 93% | T/C [4]: 110% |
| O=S(=O)(OCCF)c1cc(Cl)c(Cl)cc1Cl | Toxic | – | 113% and 98% | – |
| CCOS(=O)(=O)CCl | – | – | 107% and 100% and 60% | – |
| O=C(CCl)NCCCl | Toxic | – | 100% and 97% | – |
| CCS(=O)(=O)OCCCl | – | – | 116% and 104% | – |
| O=S(=O)(OCCCl)c1c(Cl)c(Cl)c(Cl)c(Cl)c1Cl | Toxic | -3.2 g and -4.3 g and -1.6 g | 96% and 92% | T/C [5]: 92% |
| O=S(=O)(CCl)OCCF | Toxic | -2.1 g and -0.8 g | 117% and 102% | – |
| C=CS(=O)(=O)OCCCl | Toxic | – | 125% and 111% | – |
| O=S(=O)(OCCCl)c1ccc(F)cc1 | – | – | 100% and 101% | – |
| O=S(=O)(CBr)OCCCl | – | – | 165% and 200% and 159% and 128% and 120% | Weight change difference [6]: -0.2 g |
| O=[N+]([O-])c1ccc(/C=C/S(=O)(=O)OCCCl)cc1 | Toxic | – | 100% and 104% | – |
| C=C(Br)S(=O)(=O)OCCCl | Toxic | -2.8 g and -1.4 g | 100% and 104% | – |
| COc1ccc(S(=O)(=O)OCCCl)cc1 | – | 0 g | 100% | – |
| CCS(=O)(=O)OCCF | Toxic | -0.7 g and -0.6 g | 106% and 111% | – |
| CS(=O)(=O)OCCBr | Toxic | – | 116% and 114% | – |
| O=S(=O)(CCl)NCCCl | – | – | 106% | – |
| O=S(=O)(OCCCl)c1c(F)c(F)c(F)c(F)c1F | Toxic | – | 110% and 100% | – |
| CS(=O)(=O)OCCF | Toxic | – | 89% and 103% and 111% and 100% | – |
| CS(=O)(=O)OCCCl | Toxic | -1.6 g and -0.8 g | 134% and 133% | Weight change difference [6]: -1.2 g and -2.2 g and -0.9 g; T/C [7]: 110%; T/C [8]: 108%; T/C [9]: 102% |
| Cc1cc(C)c(S(=O)(=O)OCCCl)c(C)c1 | Toxic | – | 95% and 106% | – |
| O=S(=O)(/C=C/c1ccccc1)OCCCl | – | -0.1 g | 107% | – |
| N#CCS(=O)(=O)OCCCl | – | -1.5 g and -2.1 g and -1.1 g | 151% and 144% and 126% | – |
